Results on 21 compounds are retold here after ChEMBL document CHEMBL1149650, “4-Amino-6-piperazin-1-yl-pyrimidine-5-carbaldehyde oximes as potent FLT-3 inhibitors” (Bioorg Med Chem Lett, 2007).

Experiment [1] can be described thus: Inhibition of c-fms. Further details: species or system Homo sapiens.
In a further experiment the test system is MV4-11. The experiment is described as follows: Antiproliferative activity against human MV411 cells.
The target in experiment [2] is Mast/stem cell growth factor receptor Kit (Homo sapiens, UniProt P10721). Briefly: Inhibition of c-kit.
Sequence of Mast/stem cell growth factor receptor Kit (P10721 whole entry): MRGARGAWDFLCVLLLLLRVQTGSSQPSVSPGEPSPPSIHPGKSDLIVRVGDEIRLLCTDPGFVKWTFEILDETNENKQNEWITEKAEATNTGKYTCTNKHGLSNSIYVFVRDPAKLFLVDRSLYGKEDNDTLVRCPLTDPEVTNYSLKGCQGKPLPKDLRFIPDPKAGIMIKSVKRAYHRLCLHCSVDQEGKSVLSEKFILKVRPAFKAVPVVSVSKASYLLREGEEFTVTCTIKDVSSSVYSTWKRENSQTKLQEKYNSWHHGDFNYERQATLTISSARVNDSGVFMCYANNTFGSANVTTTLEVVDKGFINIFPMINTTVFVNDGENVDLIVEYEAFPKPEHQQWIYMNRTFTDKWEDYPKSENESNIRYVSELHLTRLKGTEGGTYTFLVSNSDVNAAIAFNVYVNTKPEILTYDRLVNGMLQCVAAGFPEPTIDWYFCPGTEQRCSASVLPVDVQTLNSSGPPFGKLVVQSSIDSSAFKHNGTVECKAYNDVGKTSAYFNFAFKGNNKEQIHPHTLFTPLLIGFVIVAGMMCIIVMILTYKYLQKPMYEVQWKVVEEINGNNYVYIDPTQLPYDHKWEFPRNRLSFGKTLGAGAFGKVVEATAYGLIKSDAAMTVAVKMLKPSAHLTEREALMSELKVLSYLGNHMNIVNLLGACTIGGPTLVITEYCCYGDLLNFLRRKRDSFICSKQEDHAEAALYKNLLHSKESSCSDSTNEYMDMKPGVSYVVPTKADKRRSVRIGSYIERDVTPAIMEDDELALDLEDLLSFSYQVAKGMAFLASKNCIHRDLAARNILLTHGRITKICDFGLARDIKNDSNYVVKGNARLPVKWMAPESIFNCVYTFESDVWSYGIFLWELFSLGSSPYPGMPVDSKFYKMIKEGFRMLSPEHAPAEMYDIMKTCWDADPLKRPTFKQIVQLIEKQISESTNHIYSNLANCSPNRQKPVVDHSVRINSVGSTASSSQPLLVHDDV
For experiment [3], the target named is Platelet-derived growth factor receptor beta (Homo sapiens, UniProt P09619). The experiment is described as follows: Inhibition of PDGFRbeta.
Sequence of Platelet-derived growth factor receptor beta (P09619 whole entry): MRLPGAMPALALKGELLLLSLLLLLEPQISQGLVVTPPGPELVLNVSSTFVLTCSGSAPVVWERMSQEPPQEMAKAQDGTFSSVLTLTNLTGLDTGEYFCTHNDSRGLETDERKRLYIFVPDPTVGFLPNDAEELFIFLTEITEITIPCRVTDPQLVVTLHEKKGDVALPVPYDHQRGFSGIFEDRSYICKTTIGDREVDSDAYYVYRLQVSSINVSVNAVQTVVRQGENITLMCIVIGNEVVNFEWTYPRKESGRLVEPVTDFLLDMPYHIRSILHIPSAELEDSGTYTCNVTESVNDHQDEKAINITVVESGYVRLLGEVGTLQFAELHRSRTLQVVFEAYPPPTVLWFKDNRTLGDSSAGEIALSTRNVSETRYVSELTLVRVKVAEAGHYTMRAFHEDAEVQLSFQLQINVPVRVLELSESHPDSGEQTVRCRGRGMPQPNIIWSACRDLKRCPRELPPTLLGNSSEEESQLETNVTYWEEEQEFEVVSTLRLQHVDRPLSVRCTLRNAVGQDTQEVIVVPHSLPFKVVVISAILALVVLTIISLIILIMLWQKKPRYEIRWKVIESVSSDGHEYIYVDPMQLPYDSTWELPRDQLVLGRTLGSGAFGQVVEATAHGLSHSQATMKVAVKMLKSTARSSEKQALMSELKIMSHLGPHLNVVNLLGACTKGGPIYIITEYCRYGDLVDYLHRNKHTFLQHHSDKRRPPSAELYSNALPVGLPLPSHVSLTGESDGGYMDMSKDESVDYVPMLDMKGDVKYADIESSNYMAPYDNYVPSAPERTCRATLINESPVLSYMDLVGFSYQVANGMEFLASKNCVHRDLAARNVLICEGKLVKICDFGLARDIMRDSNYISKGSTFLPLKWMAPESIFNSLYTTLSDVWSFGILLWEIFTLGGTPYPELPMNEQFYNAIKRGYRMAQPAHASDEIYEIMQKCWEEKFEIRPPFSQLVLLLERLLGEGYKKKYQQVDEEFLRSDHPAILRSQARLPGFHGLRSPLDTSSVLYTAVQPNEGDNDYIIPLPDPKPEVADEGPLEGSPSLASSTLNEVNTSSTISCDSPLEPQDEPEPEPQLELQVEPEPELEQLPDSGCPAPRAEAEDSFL
The target in experiment [4] is Tyrosine-protein kinase Fes/Fps (Homo sapiens) (UniProt P07332). The experiment is described as follows: Inhibition of FES at 3 uM. The essentials: (§1)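 Run in an external kinase selectivity panel at 3 µM compound with 100 µM ATP. Reported as percent inhibition.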
Sequence of Tyrosine-protein kinase Fes/Fps (Homo sapiens) (P07332 whole entry): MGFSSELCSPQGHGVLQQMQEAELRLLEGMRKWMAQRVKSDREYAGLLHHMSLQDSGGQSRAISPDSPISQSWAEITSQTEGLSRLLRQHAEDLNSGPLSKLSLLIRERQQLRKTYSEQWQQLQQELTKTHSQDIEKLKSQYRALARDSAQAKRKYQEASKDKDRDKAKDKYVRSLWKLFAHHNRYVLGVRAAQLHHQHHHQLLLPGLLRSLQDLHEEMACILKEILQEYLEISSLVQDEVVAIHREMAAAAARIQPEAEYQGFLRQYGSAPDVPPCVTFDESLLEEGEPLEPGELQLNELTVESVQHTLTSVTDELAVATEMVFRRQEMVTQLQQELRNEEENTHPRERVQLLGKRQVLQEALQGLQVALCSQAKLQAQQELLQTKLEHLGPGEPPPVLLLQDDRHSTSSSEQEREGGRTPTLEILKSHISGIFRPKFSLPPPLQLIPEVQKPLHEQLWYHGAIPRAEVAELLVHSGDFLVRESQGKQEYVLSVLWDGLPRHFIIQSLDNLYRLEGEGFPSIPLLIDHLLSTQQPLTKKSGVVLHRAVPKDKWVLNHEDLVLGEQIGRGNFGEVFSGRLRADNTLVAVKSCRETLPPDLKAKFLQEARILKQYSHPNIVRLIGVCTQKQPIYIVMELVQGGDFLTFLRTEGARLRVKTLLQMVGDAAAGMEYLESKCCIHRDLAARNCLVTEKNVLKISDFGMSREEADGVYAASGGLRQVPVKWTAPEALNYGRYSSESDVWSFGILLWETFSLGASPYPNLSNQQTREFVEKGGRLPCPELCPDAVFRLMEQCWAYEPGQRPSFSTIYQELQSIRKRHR
The target of experiment [5] is ALK tyrosine kinase receptor (Homo sapiens) (UniProt Q9UM73). The experiment is described as follows: Inhibition of ALK at 3 uM. The essentials:
as §1

For experiment [6], the system named is BaF3. The experiment is described as follows: Antiproliferative activity against human BaF3 cells expressing FLT3. To be noted: Mus musculus.
The test system of experiment [7] is BaF3. Briefly: Antiproliferative activity against […] BaF3 cells at 10 uM. The class given is functional.

Molecules are shown by their SMILES.

Sequence of ALK tyrosine kinase receptor (Homo sapiens) (Q9UM73 19-1620 limits assumed): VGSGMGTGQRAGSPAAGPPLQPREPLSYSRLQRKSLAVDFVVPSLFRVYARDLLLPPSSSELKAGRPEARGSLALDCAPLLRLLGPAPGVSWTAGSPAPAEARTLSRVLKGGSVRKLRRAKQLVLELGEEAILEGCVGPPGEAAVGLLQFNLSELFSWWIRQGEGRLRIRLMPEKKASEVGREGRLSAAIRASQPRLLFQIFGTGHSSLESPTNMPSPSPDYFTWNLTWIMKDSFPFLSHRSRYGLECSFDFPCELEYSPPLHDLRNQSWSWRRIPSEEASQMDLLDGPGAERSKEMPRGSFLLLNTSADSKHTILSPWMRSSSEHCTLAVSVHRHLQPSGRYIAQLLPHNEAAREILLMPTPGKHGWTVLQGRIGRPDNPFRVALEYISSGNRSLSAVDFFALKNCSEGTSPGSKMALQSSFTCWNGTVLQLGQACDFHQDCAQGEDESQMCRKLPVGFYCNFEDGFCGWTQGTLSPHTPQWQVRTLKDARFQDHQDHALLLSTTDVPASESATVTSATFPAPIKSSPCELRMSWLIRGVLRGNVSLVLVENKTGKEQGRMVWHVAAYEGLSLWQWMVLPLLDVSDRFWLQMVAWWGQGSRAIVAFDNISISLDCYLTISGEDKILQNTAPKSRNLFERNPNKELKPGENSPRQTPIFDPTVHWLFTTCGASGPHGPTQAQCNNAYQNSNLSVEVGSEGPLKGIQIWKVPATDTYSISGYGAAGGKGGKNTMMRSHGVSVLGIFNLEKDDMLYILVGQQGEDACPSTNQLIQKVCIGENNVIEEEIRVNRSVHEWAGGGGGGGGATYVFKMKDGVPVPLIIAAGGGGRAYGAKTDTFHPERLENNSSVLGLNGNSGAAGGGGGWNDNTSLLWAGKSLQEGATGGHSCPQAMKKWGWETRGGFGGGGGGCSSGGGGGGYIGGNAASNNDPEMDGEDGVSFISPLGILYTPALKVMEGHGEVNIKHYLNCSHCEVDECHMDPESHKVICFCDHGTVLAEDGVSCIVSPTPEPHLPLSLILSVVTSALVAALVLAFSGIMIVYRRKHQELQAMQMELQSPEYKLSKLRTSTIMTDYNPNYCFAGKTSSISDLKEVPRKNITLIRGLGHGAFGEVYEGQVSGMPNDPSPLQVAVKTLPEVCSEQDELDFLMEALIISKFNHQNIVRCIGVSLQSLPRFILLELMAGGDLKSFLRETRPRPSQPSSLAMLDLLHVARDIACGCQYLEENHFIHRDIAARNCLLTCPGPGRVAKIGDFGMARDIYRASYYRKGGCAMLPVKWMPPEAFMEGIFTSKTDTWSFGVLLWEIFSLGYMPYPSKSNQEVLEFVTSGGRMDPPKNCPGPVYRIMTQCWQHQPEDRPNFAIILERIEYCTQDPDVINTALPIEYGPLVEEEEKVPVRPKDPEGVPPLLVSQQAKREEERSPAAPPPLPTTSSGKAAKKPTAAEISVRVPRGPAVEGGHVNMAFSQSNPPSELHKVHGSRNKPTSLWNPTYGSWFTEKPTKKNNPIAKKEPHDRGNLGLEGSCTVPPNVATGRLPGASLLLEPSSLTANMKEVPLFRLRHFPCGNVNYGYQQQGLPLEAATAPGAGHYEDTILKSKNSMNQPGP

For `CO/N=C/c1c(N)ncnc1N1CCN(C(=O)Nc2ccc(OC(C)C)cc2)CC1`, the half-inhibitory concentration (IC50) (usually the concentration at which inhibition is half-maximal) is 1280 nM in experiment [1], 79 nM in the experiment on MV4-11, 10.5 nM in experiment [2] and 10700 nM in experiment [3]. Also, the results for the inhibition in experiment [4] and in experiment [5] were 34% and 31%, respectively. `CO/N=C/c1c(N)ncnc1N1CCN(C(=O)Nc2ccc(Oc3ccccc3)cc2)CC1`: the midpoint of inhibition in the experiment with MV4-11, the IC50, lay at 86 nM. This lies in the double-digit nanomolar range. On to `CC(C)Oc1ccc(NC(=O)N2CCN(c3ncnc(N)c3/C=N/OCCCO)CC2)cc1`, for which, in the experiment on MV4-11, the half-maximal inhibitory concentration (IC50) was 283 nM. This IC50 lies about 3.3-fold higher than the previous one. Turning to `CC(C)Oc1ccc(NC(=O)N2CCN(c3ncnc(N)c3/C=N/OCC(=O)N3CCOCC3)CC2)cc1`, in the experiment with MV4-11, the half-maximal inhibitory concentration (IC50) stood at 268 nM.

As to `Nc1ncnc(N2CCN(C(=O)Nc3ccc(N4CCCC4)cc3)CC2)c1/C=N/OCC(=O)N1CCOCC1`, half-maximal inhibition with MV4-11 (IC50) was put at 458 nM. In the case of `CO/N=C/c1c(N)ncnc1N1CCN(C(=O)Nc2ccc(C(C)C)cc2)CC1`, the figures for the IC50 in the experiment on MV4-11 and in the experiment with BaF3 [6] were 78 nM and 8 nM, respectively.

In the case of `CO/N=C/c1c(N)ncnc1N1CCN(C(=O)Nc2ccc(Cl)cc2)CC1`, the IC50 in the experiment on MV4-11 was above 1000 nM. In addition, the Activity with BaF3 [7] was below 50%. `CCO/N=C/c1c(N)ncnc1N1CCN(C(=O)Nc2ccc(OC(C)C)cc2)CC1`: the half-maximal inhibitory concentration (IC50) in the experiment with MV4-11 worked out at 77 nM. This counts as double-digit nanomolar.

Turning to `CO/N=C/c1c(N)ncnc1N1CCN(C(=O)Nc2ccc(N(C)C)cc2)CC1`, half-maximal inhibition in the experiment with MV4-11 (IC50) required 472 nM.

As for `CO/N=C/c1c(N)ncnc1N1CCN(C(=O)Nc2ccc(N3CCCC3)cc2)CC1`, the midpoint of inhibition in the experiment on MV4-11, the IC50, lay at 99 nM. `CO/N=C/c1c(N)ncnc1N1CCN(C(=O)Nc2ccc(N3CCOCC3)cc2)CC1` yielded a 50% inhibitory concentration (IC50) in the experiment with MV4-11 of 515 nM. Moreover, the Activity in the experiment on BaF3 [7] is reported as below 50%.

For the compound `CO/N=C/c1c(N)ncnc1N1CCN(C(=O)Nc2ccc(OC3CCC3)nc2)CC1`, in the experiment on MV4-11, the IC50 was determined as 111 nM.

As to `CC(C)Oc1ccc(NC(=O)N2CCN(c3ncnc(N)c3/C=N/OCCNS(C)(=O)=O)CC2)cc1`, in the experiment with MV4-11, 415 nM corresponded to half-maximal inhibition (IC50). Compared with the last compound, the IC50 is about 3.7-fold higher.

As for `CCO/N=C/c1c(N)ncnc1N1CCN(C(=O)Nc2ccc(OC3CCC3)nc2)CC1`, in the experiment with MV4-11, it took 65 nM to reach half-maximal inhibition (IC50).

In turn, `CO/N=C/c1c(N)ncnc1N1CCN(C(=O)Nc2ccc(OC3CCCC3)nc2)CC1` returned an IC50 with MV4-11 of 112 nM. Same read-out and setting: with `CC(C)Oc1ccc(NC(=O)N2CCN(c3ncnc(N)c3/C=N/OCCN3CCOCC3)CC2)cc1` the figure was 177 nM.

As to `CO/N=C/c1c(N)ncnc1N1CCN(C(=O)Nc2ccc(C3CCCCC3)cc2)CC1`, it took 52 nM to reach half-maximal inhibition in the experiment on MV4-11 (IC50). In turn, `Nc1ncnc(N2CCN(C(=O)Nc3ccc(N4CCCC4)cc3)CC2)c1/C=N/OCCN1CCOCC1` came in with a half-inhibitory concentration (IC50) in the experiment on MV4-11 of 362 nM. Compared with the last compound, the IC50 is about 7-fold higher. In the experiment on MV4-11, `CS(=O)(=O)NCCO/N=C/c1c(N)ncnc1N1CCN(C(=O)Nc2ccc(N3CCCC3)cc2)CC1` showed a half-maximal inhibitory concentration (IC50) of 554 nM. Turning to `CO/N=C/c1c(N)ncnc1N1CCN(C(=O)Nc2ccc(N3CCCCC3)cc2)CC1`, the IC50 with MV4-11 was determined as 89 nM; in the experiment on BaF3 [6] it was 153 nM. In turn, `CCO/N=C/c1c(N)ncnc1N1CCN(C(=O)Nc2ccc(N3CCCCC3)cc2)CC1` yielded an IC50 in the experiment with MV4-11 of 58 nM.
